Key:
Assay type in all cases: functional
Escherichia coli [1] = assay: Antibacterial activity against Escherichia coli by CLSI M100-S17 method
[2] = tested on: Staphylococcus epidermidis; assay: Antibacterial activity against methicillin-susceptible Staphylococcus epidermidis by CLSI M100-S17 method
Escherichia coli [3] = assay: Antibacterial activity against Escherichia coli AG100
Streptococcus agalactiae = assay: Antibacterial activity against Streptococcus agalactiae by CLSI M100-S17 method
Proteus mirabilis = assay: Antibacterial activity against Proteus mirabilis by CLSI M100-S17 method
Staphylococcus aureus [4] = assay: Antibacterial activity against methicillin-resistant Staphylococcus aureus by CLSI M100-S17 method
[5] = tested on: Stenotrophomonas maltophilia; assay: Antibacterial activity against Stenotrophomonas maltophilia by CLSI M100-S17 method
Enterococcus faecium = assay: Antibacterial activity against Enterococcus faecium by CLSI M100-S17 method
Staphylococcus aureus [6] = assay: Antibacterial activity against methicillin-susceptible Staphylococcus aureus by CLSI M100-S17 method
Streptococcus pneumoniae = assay: Antibacterial activity against Streptococcus pneumoniae by CLSI M100-S17 method
Enterobacter cloacae = assay: Antibacterial activity against Enterobacter cloacae by CLSI M100-S17 method
Enterococcus faecalis = assay: Antibacterial activity against Enterococcus faecalis by CLSI M100-S17 method
Pseudomonas aeruginosa = assay: Antibacterial activity against Pseudomonas aeruginosa by CLSI M100-S17 method
Acinetobacter baumannii = assay: Antibacterial activity against Acinetobacter baumannii by CLSI M100-S17 method
Klebsiella oxytoca = assay: Antibacterial activity against Klebsiella oxytoca by CLSI M100-S17 method
[7] = tested on: Staphylococcus epidermidis; assay: Antibacterial activity against methicillin-resistant Staphylococcus epidermidis by CLSI M100-S17 method
Escherichia coli [8] = assay: Antibacterial activity against acrAB-deficient Escherichia coli AG100a
Klebsiella pneumoniae = assay: Antibacterial activity against Klebsiella pneumoniae by CLSI M100-S17 method
Streptococcus pyogenes = assay: Antibacterial activity against Streptococcus pyogenes by CLSI M100-S17 method
Moraxella catarrhalis = assay: Antibacterial activity against Moraxella catarrhalis by CLSI M100-S17 method
Staphylococcus aureus [9] = assay: Antibacterial activity against Staphylococcus aureus ATCC 29213 by CLSI M100-S17 method; details: ATCC29213
In short: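 Reference strain S. aureus ATCC 29213 was tested by CLSI broth microdilution in frozen in-house panels. Compound was dissolved and diluted in DMSO over doubling dilutions of 0.008 to 4 μg/ml.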

Serratia marcescens = assay: Antibacterial activity against Serratia marcescens by CLSI M100-S17 method

Cc1c(CN(C)C(=O)/C=C/c2cnc3c(c2)CCC(=O)N3)oc2ccccc12 [AFN-1252]
> 4 µg/mL: MIC90 (Escherichia coli [1]) | MIC (Streptococcus agalactiae) | MIC50 (Streptococcus agalactiae) | MIC90 (Streptococcus agalactiae) | MIC90 (Proteus mirabilis) | MIC [5] | MIC50 [5] | MIC90 [5] | MIC50 (Enterococcus faecium) | MIC90 (Enterococcus faecium) | MIC50 (Streptococcus pneumoniae) | MIC90 (Streptococcus pneumoniae) | MIC50 (Enterobacter cloacae) | MIC90 (Enterobacter cloacae) | MIC (Enterococcus faecalis) | MIC50 (Enterococcus faecalis) | MIC90 (Enterococcus faecalis) | MIC (Pseudomonas aeruginosa) | MIC50 (Pseudomonas aeruginosa) | MIC90 (Pseudomonas aeruginosa) | MIC (Acinetobacter baumannii) | MIC50 (Acinetobacter baumannii) | MIC90 (Acinetobacter baumannii) | MIC50 (Klebsiella oxytoca) | MIC90 (Klebsiella oxytoca) | MIC50 (Klebsiella pneumoniae) | MIC90 (Klebsiella pneumoniae) | MIC50 (Streptococcus pyogenes) | MIC90 (Streptococcus pyogenes) | MIC (Streptococcus pyogenes; read-out: MIC) | MIC50 (Moraxella catarrhalis) | MIC90 (Moraxella catarrhalis) | MIC90 (Serratia marcescens)
≤ 0.008 µg/mL: MIC50 [2] | MIC50 (Staphylococcus aureus [6]) | MIC90 (Staphylococcus aureus [6]) | MIC90 [7]
> 32 µg/mL: MIC (Escherichia coli [3])
0.015 µg/mL: MIC (Staphylococcus aureus [9])
0.008 µg/mL: MIC (Staphylococcus aureus [4]) | MIC [7]
4 µg/mL: MIC50 (Escherichia coli [1]) | MIC50 (Proteus mirabilis) | MIC50 (Serratia marcescens)
0.016 µg/mL: MIC (Escherichia coli [8])
0.03 µg/mL: MIC90 [2]
